These results are taken from ChEMBL document CHEMBL6153049, “Functionalized regioisomers of the natural product phenazines myxin and iodinin as potent inhibitors of Mycobacterium tuberculosis and human acute myeloid leukemia cells” (Eur J Med Chem, 2025).

The structures appear in SMILES notation.

Holding throughout (type): functional, organism-based
Settings in all cases: 168 h

In test [1] the test system is Mycobacterium tuberculosis. In words: Antimycobacterial activity against INH-resistant Mycobacterium tuberculosis expressing katG+ assessed as bacterial growth inhibition measured after 1 week by MABA assay. In short, it runs like this:
(§1)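 Colonies grown on 7H10+OADC agar at 37 °C, then to mid-log in 7H9+OADC; about 4×10^5 CFU/mL inoculated into 7H9 with escalating compound concentrations. Incubated 37 °C for 1 week, then resazurin (0.6 mM in PBS) mixed 8:5 with 20 % Tween 80 was added and incubated overnight at 37 °C. Fluorescent resorufin read-out gave IC50.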

For test [2], the system named is Mycobacterium tuberculosis. Kind of test: Antimycobacterial activity against INH-resistant Mycobacterium tuberculosis expressing inhA+ assessed as bacterial growth inhibition measured after 1 week by MABA assay. In short, it runs like this:
as §1

Test [3] has as its system Mycobacterium tuberculosis. Kind of test: Antimycobacterial activity against Rifampicin-resistant Mycobacterium tuberculosis expressing rpoB+ assessed as bacterial growth inhibition measured after 1 week by MABA assay. In short, it runs like this: as §1
Background: Resazurin is reduced to fluorescent resorufin, in cell work by metabolically active cells.

For orientation: IC50 means the point on the concentration scale where inhibition reaches its midpoint. `[O-][n+]1c2cccc(O)c2[n+]([O-])c2cccc(O)c21`: the IC50 in test [1] came to 70 nM.

As to `COc1cccc2c1[n+]([O-])c1cccc(O)c1[n+]2[O-]`, the half-maximal inhibitory concentration (IC50) in test [1], in test [2] and in test [3] was 62.5 nM each time.

On to `[O-][n+]1c2ccccc2[n+]([O-])c2c(O)cccc21`, for which the concentration for half-maximal inhibition (IC50) in test [1] was determined as 50 nM.

Turning to `CCOCOc1cc(OC)c2c(c1)[n+]([O-])c1ccccc1[n+]2[O-]`, the figures for the 50% inhibitory concentration (IC50) in test [1], in test [2] and in test [3] were 62.5 nM, 31.2 nM and 31.2 nM, respectively.

Take `[O-][n+]1c2ccccc2[n+]([O-])c2c(O)cc(O)cc21`: the figures for the IC50 in test [1], in test [2] and in test [3] were 500 nM, 125 nM and 1000 nM, respectively.

For the compound `COc1cc(O)c2c(c1)[n+]([O-])c1ccccc1[n+]2[O-]`, the results for the IC50 in test [1], in test [2] and in test [3] were 62.5 nM, 16 nM and 62.5 nM, respectively.

Consider `CCOC(=O)COc1cc(O)c2c(c1)[n+]([O-])c1ccccc1[n+]2[O-]`, for which the figures for the IC50 in test [1], in test [2] and in test [3] were 250 nM, 62.5 nM and 250 nM, respectively.

For the compound `CCOC(=O)COc1cc(OC)c2c(c1)[n+]([O-])c1ccccc1[n+]2[O-]`, the IC50 in test [1], in test [2] and in test [3] was 250 nM in each case.

For the compound `CC(=O)Oc1cc(O)c2c(c1)[n+]([O-])c1ccccc1[n+]2[O-]`, the half-inhibitory concentration (IC50) in test [1] turned out to be 1000 nM; in test [2], 500 nM; in test [3], 1000 nM.

Consider `CCOc1cc(O)c2c(c1)[n+]([O-])c1ccccc1[n+]2[O-]`, for which the IC50 in test [1] turned out to be 62.5 nM; in test [2], 4 nM; in test [3] it was 62.5 nM.

For the compound `COc1cccc2c1[n+]([O-])c1ccccc1[n+]2[O-]`, the half-maximal inhibitory concentration (IC50) in test [1], in test [2] and in test [3] was 125 nM throughout.

For the compound `COc1cc(OC(C)=O)c2c(c1)[n+]([O-])c1ccccc1[n+]2[O-]`, the 50% inhibitory concentration (IC50) turned out to be 125 nM in test [1], 125 nM in test [2] and 250 nM in test [3].

With `CCOCOc1cc(O)c2c(c1)[n+]([O-])c1ccccc1[n+]2[O-]`, the results for the IC50 in test [1], in test [2] and in test [3] were 62.5 nM, 4 nM and 31.2 nM, respectively.

On to `COc1cc(OC)c2c(c1)[n+]([O-])c1ccccc1[n+]2[O-]`, for which the half-inhibitory concentration (IC50) in test [1], in test [2] and in test [3] was 125 nM in each case.

As for `COCOc1cc(O)c2c(c1)[n+]([O-])c1ccccc1[n+]2[O-]`, the IC50 in test [1], in test [2] and in test [3] was 125 nM in each case.
